# Source: PubChem
# An excerpt weighted towards active compounds, which were near 2.7% of everything screened.
# VIM-2 inhibitor: inhibitors of Pseudomonas aeruginosa VIM-2 metallo-beta-lactamase | purified VIM-2, nitrocefin hydrolysis, epi-absorbance fluorescence | inhibition, % at 5.6 µM | 290,000 compounds, 0.89% hits;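 active = inhibition above the mean of all tested compounds plus 3 SD, cutoff set per screening run, cut at about 7.5% in these data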;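 note: red hydrolysis product quenches plate fluorescence so inhibitors raise well fluorescence; 0% = enzyme with DMSO and 100% = DMSO without enzyme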
# IMP-1 inhibitor: blocks Pseudomonas aeruginosa IMP-1 metallo-beta-lactamase. purified IMP-1, nitrocefin hydrolysis, epi-absorbance fluorescence. inhibition, % at 5.6 µM. 290,000 compounds, 0.45% hits. AID 1556;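 active = inhibition above the mean plus 3 SD of all compounds in the same screening run, cut at about 4.5% in these data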;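 note: 0% = IMP-1 with DMSO and 100% = DMSO wells lacking enzyme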
#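 System – purified recombinant IMP-1 beta-lactamase · Input – IMP-1 dispensed at 0.2 nM · Timing – 15 min preincubation plus 25 min reaction at 25 °C · Signal – Epi-absorbance fluorescence, 480 nm excitation, 530 nm emission · Measure – percent IMP-1 inhibition derived from blank-referenced optical density · Controls – Enzyme-plus-DMSO low control, enzyme-free DMSO high control · Replication – singlicate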
# M18AAP inhibitor: PfM18AAP enzyme inhibition. recombinant PfM18AAP, H-Glu-NHMec fluorogenic cleavage. inhibition, % at 7.35 µM. 290,000 compounds, 1.2% hits;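 active = inhibition above the campaign mean inhibition over all tested compounds plus 3 SD, cut at about 28% in these data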;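 note: 0% = plate median of test compound wells and 100% = 2 mM ZnCl2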
# Fh CTSL1 inh: blocks F. hepatica cathepsin L1 in PFM18AAP counter-screen; recombinant F. hepatica cathepsin L1, Z-Leu-Arg-MCA fluorescence; inhibition, % at 5.96 µM; 300,000 compounds, 0.49% hits; AID 1906;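 active = inhibition above the mean of all tested compounds plus 3 SD, set per screening campaign, cut at about 17% in these data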;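 note: 0% = plate median of test compound wells and 100% = 1 µM Z-Phe-Ala-diazomethylketone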
# The depositor's hits bear a star; x = no result given.
SMILES,VIM-2 inhibitor,IMP-1 inhibitor,M18AAP inhibitor,Fh CTSL1 inh
C[C@H](NC(=O)C1CC(=O)N(c2ccc3c(c2)OCCO3)C1)C(=O)NCc1ccco1 (stereo not given in full),-2,-1,-1,1
CCCCN(C)CCNC(=O)c1cc2c(-c3ccccc3F)nn(C)c2s1,11*,-2,-4,4
COc1ccc(CCNC(=O)CN(c2cc(C)cc(C)c2)S(=O)(=O)c2c(C)noc2C)cc1OC,-1,-3,-9,4
O=S(=O)(c1ccc(NC(=S)N2CCN(c3ccccc3F)CC2)cc1)N1CCOCC1,-2,-2,1,4
O=C(CNC(=O)C1COc2ccccc2O1)N/N=C/c1ccc(O)cc1O (stereo not given),-2,-5,6,0
COC(=O)C1=C(C)NC2=C(C(=O)CC(C)(C)C2)C1c1cnn(C)c1C (stereo not given),1,-3,-11,5
O=C(c1ccc(Cl)cc1Cl)N1CCN(c2ccc(N3CCOCC3)nn2)CC1,x,x,x,1
C/C(N)=C(/C#N)C(=O)COC(=O)c1ccccc1Oc1ccccc1,-3,-3,1,-4
Clc1ccc(Oc2nc3ccccc3n3cccc23)cc1,-2,0,-14,26*
Cc1cccc(NC(=O)NNC(=O)c2ccc3ccccc3c2O)c1,-4,-2,27,x
COC(CN1C(=O)C(=O)/C(=C(/O)c2ccccc2)C1c1ccccn1)OC (stereo not given),9.6*,-3,1,0
Cc1ccc(N/C(CSC(N)=O)=N/S(=O)(=O)c2ccccc2)cc1,-1,4.8*,15,10
Cc1cccc(NC(=S)NC(C)C(c2ccccc2)N2CCN(C)CC2)c1C (stereo not given),-4,-2,5,-3
N=C1SC(CC(=O)Nc2ccc([N+](=O)[O-])cc2)C(=O)N1c1ccccc1 (stereo not given),-2,-4,29*,3
COc1ccc(C(N)c2nccc3cc(OC)c(OC)cc23)cc1OC (stereo not given),7.8*,2,4,26*
COc1ccc(C(C[N+](=O)[O-])c2c(C)[nH]n(-c3ccccc3)c2=O)cc1 (stereo not given),6,-2,45*,98*
COc1ccc(CCNC(=O)[C@@H](NC(=O)N2CC(=O)Nc3ccccc32)C(C)C)cc1OC,-2,-3,-1,-2
CC(CCc1ccccc1)NC(=O)Cn1cccc1C(=O)c1ccccc1 (stereo not given),-6,-2,3,2
CC(Oc1cc2oc(=O)c3c(c2cc1Cl)CCC3)C(=O)NCc1ccccn1 (stereo not given),12*,-3,3,-1
Cc1ccc(N=Nc2c(N)[nH]n3c(=O)cc(-c4ccccc4)nc23)cc1,-2,-3,-11,-5
CN1CCN(C(=O)c2ccc3c(=O)n(Cc4ccco4)c(=S)[nH]c3c2)CC1,8.3*,-1,7,9
CCC(=O)c1ccc(OCC(=O)OCC(=O)NCC2CCCO2)cc1 (stereo not given),-2,-3,2,-5
Cc1ccc(S(=O)(=O)/N=C2/C=C(Sc3ncn[nH]3)C(=O)c3ccccc32)c(C)c1,-1,-3,38*,103*
Cc1ccc(OCC(=O)N2CCc3ccccc3C2)c(C)c1,1,-1,-2,4
O=C(O)c1cccc(S(=O)(=O)Nc2ccc3[nH]c(=O)[nH]c3c2)c1,-3,-3,3,4
SMILES,VIM-2 inhibitor,IMP-1 inhibitor,M18AAP inhibitor,Fh CTSL1 inh
COc1ccc(/C=N/Nc2nc(C)c([N+](=O)[O-])c(N(C)c3ccccc3)n2)cc1OC,0,-4,18,2
O=C(NCc1ccccc1)c1onc(CSc2ccccc2)c1C(=O)NCC1CC1,x,x,x,5
O=C(Nc1ccc(Cl)cc1)c1cc(-c2cccs2)on1,-1,15*,-2,-2
Cn1cc(SCC(=O)N2CCCc3ccccc32)c2ccccc21,0,6.9*,-6,2
COc1ccc(-c2cc(C(=O)OCC(=O)c3c(N)n(C)c(=O)n(C)c3=O)c3ccccc3n2)cc1,-2,-2,-3,-2
COC(=O)C(CC(C)C)NC(=O)C(Cc1ccccc1)NC(=O)C1CCCN1C(=O)OC(C)(C)C (stereo not given),-4,-3,6,5
COc1ccc(C2CC(c3cccs3)=NN2c2nc(-c3ccccc3)cs2)cc1OC (stereo not given),-2,-4,1,34*
Cc1sc2ncnc(NCC(c3ccco3)N3CCCC3)c2c1C (stereo not given),11*,-1,-9,-4
COc1ccc(-c2cc(CNC(=O)CCl)on2)cc1,-1,-1,2,22*
CC(C(Sc1ccccc1N)c1ccccc1)[N+](=O)[O-] (stereo not given),-1,-3,31*,-1
COc1ccc(OCC(O)CNC(=O)c2sccc2Cl)cc1 (stereo not given),-3,38*,-3,0
CCC(C(=O)O)N1C(=O)/C(=C/C(C)=C/c2ccccc2)SC1=S (stereo not given),8.2*,1,-6,8
N#Cc1cccc(N=c2ssnc2Cl)c1,-2,-3,29*,x
O=C(CNC(=O)c1ccccc1F)N/N=C/c1cccnc1,-3,-3,1,-2
Cc1nn(C(=O)CCC(=O)NCc2ccccc2Cl)c2ccccc12,0,0,-6,20*
O=C(CN(Cc1cccs1)C(=O)CN1C(=O)COc2ccccc21)NCc1ccco1,0,5.4*,3,0
CN(C)c1ccc(-c2ccc3c(=O)c4ccccc4n(C)c3c2)cn1,12*,1,11,0
Cn1c(=O)c2sccc2n2c(CCCC(=O)NC3CCN(Cc4ccccc4)CC3)nnc12,10*,0,0,0
O=C(c1ccccc1)N1CCN(CC2CC=CCC2)CC1 (stereo not given),-2,-1,32*,-4
COc1ccccc1CC(=O)c1ccc(OCc2ccccc2)cc1,x,x,x,1
Cc1cc(C)nc(SCNC(=O)c2ccccc2)n1,-4,-4,45*,-2
CC(C)(C)c1ccc(-c2conc2N)cc1,-4,-4,-3,0
O=C(CNC(=O)c1ccccc1)OCC(=O)N1N=C(c2ccc(Cl)cc2)CC1c1ccco1 (stereo not given),7,0,2,20*
CCOC(=O)N1CCN(C(=O)c2cccn3c(=O)c4cc(Br)ccc4nc23)CC1,-2,0,-1,-1
O=C(O)c1ccc(NC(=S)NC(=O)c2cncc(Br)c2)cc1,-3,-5,19,3
SMILES,VIM-2 inhibitor,IMP-1 inhibitor,M18AAP inhibitor,Fh CTSL1 inh
CCOC(=O)C1Nc2ccc(C(=O)O)cc2C2C=CCC12 (stereo not given),-1,35*,6,7
CCCC(=O)Nc1ccccc1NC(C)=O,-1,5.3*,5,0
CCOc1ccc(OCCC(=O)OCC(=O)Nc2ccc(Cl)cn2)cc1,x,x,x,-13
CCCCN(C)CCNC(=O)C(NC(=O)C1CCC(C)CC1)C(C)C (stereo not given),-2,-5,-6,56*
COc1cc(/C=N/NC2=NCCCCC2)ccc1O,-2,-3,4,-1
COc1cc(/C=N/NC(N)=S)ccc1OC(=O)c1ccc(C)cc1,-2,-5,12,66*
COC(=O)c1sccc1NC(=O)C1CC2CCC1C2 (stereo not given),-4,48*,4,3
O=C(NNc1ccccc1[N+](=O)[O-])Nc1ccccc1,0,-4,11,-1
